# Screening data: PubChem, The Scripps Research Institute Molecular Screening Center
# M5 ag = human M5 muscarinic receptor agonists, primary screen, CHO-K1 cells, Fluo-8 calcium fluorescence; Muscarinic acetylcholine receptor M5 (Homo sapiens), P08912; CHO-K1 hM5 cells; 0% DMSO wells, 100% maximal acetylcholine response; activation, % at 3 µM; hit rate 0.19% among 360,000; AID 624037, 2012;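 active = activation above the run's mean over test compounds plus 3 SD, cut at about 23% in these data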;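 also: signal is peak over basal fluorescence ratio across the kinetic read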
# Target sequence (P08912 whole entry, looked up): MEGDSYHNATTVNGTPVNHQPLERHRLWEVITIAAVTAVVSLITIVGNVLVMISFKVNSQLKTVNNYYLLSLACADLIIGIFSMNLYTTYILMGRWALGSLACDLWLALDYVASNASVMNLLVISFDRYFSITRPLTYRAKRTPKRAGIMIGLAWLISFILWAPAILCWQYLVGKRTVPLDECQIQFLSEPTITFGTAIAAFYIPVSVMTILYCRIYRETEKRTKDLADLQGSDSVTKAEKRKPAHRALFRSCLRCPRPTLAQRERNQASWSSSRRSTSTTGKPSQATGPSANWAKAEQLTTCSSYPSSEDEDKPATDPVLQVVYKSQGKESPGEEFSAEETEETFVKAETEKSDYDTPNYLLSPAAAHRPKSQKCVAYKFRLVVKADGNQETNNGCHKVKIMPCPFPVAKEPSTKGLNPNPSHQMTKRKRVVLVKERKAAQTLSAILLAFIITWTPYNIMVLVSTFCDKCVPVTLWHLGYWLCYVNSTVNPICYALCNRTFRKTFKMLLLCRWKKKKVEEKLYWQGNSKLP
# CHRM5 antagonist = human M5 muscarinic receptor antagonists, primary screen, CHO cells, Fluo-8 calcium fluorescence | Muscarinic acetylcholine receptor M5 (Homo sapiens), P08912 | CHO-hM5 cells, ACh EC80 | inhibition, % at 3 µM | hit rate 0.59% among 360,000 | AID 624040, 2012;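 active = inhibition above a per-plate cutoff, the mean of that plate's test compounds plus 3 SD, cut at about 27% in these data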
# M1 antag = human M1 muscarinic receptor antagonists, primary screen, CHO-K1 cells, Fluo-8 calcium fluorescence, 1536-well; Muscarinic acetylcholine receptor M1 (Homo sapiens), P11229; CHO-K1 hM1, ACh EC80 antagonist; inhibition, % at 3 µM; hit rate 1.3% among 360,000;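 active = percent inhibition above its own plate's cutoff, namely the mean of that plate's compound wells plus 3 SD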;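 also: peak over basal fluorescence ratio during 140 s after agonist addition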
# M5 PAM = human M5 muscarinic receptor positive allosteric modulators, primary screen, CHO-K1 cells, Fluo-8 calcium fluorescence; CHO-K1 hM5, ACh EC20 PAM; 0% = ACh EC20, 100% = ACh EC100; activation, % at 3 µM; hit rate 0.3% among 360,000; AID 624038, 2012;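 active = activation above the run cutoff, the mean activation of all test compounds plus 3 SD, cut at about 18% in these data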
#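 Assay system – human M5 receptor in CHO-K1 cells · Read-out – % activation, ACh-normalized · Technique – Fluo-8 calcium fluorescence · Dosing – single-point, 3 µM nominal · Incubation – Fluo-8 loading 80 min at 37 °C plus 30 min room temperature · Repeats – singlicate, one well per test compound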
# CHRM1 PAM = human M1 muscarinic receptor positive allosteric modulators, primary screen, CHO-K1 cells, Fluo-8 calcium fluorescence, 1536-well; activation, % at 3 µM; hit rate 0.088% among 360,000; CHO-K1 hM1, ACh EC20; 0% = ACh EC20, 100% = maximal ACh; AID 588819, 2011; Muscarinic acetylcholine receptor M1 (Homo sapiens), P11229; in the data active = activation above about 19%, passing the limit was not always enough
# CHRM1 agonist = human M1 muscarinic receptor agonists, primary screen, Fluo-8 calcium fluorescence, CHO-K1 cells, HTS | Muscarinic acetylcholine receptor M1 (Homo sapiens), P11229 | CHO-K1 hM1, agonist mode; 0% DMSO, 100% acetylcholine EC100 | activation, % at 3 µM | hit rate 0.33% among 360,000 | AID 588814, 2011;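 active = activation above the run's mean compound activation plus 3 SD, cut at about 16% in these data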;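 also: peak over basal fluorescence ratio within a 140 s kinetic read after compound addition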
# Hits are given with their value; n = inactive; ! = not active in a repeat. Rows were chosen to be rich in hits. Some 2% of all compounds tested hit in one or more screens of this group.
SMILES,M5 ag,CHRM5 antagonist,M1 antag,M5 PAM,CHRM1 PAM,CHRM1 agonist
C[C@H]1CN=C(N(C)C)N1CCc1ccccc1,n,n,n,n,n,n
CCCCOC(=O)Cn1c(=O)n(CC(=O)OCCCC)c2ccccc21,n,n,n,n,n,n
O=C(Nc1ccc2cn[nH]c2c1)c1c(Cl)cccc1Cl,n,n,n,n,n,n
c1cnc2c(SCc3ccc(-c4nnco4)cc3)cccc2c1,n,n,n,n,n,16
CN(C)c1ccc(NC2=C(Cl)C(=O)c3ccccc3C2=O)cc1,n,34,n,n,n,n
O=C(CN1C(=O)CC(c2ccco2)Sc2ccccc21)Nc1ccc2c(c1)OCCO2 (stereo not given),n,n,38,n,n,n
CCOc1ccc(Nc2nc(N)nc(CSC(=S)N3CCOCC3)n2)cc1,n,34,n,n,n,n
CCc1ccc(NS(=O)(=O)c2c(C)noc2C)cc1,n,n,39.9,n,n,n
CCOc1cc(-c2nc3ccccn3c2NCC2CCCO2)ccc1O (stereo not given),n,n,24,n,n,n
COc1ccc(NS(=O)(=O)c2ccc3c(c2)OCCO3)cc1OC,n,29,26,n,n,n
COc1ccc(C(=O)NC2CCc3ccccc32)cc1OC1CCN(C(C)C)CC1 (stereo not given),n,28,n,n,n,n
O=C(c1cc(COc2cccc(C(F)(F)F)c2)on1)N1CCC(c2ccccc2)CC1,n,n,n,n,n,n
CCOC(=O)Cn1c(COc2ccccc2OC)[n+](C)c2ccccc21,n,n,n,n,n,n
COc1ccc(COc2cc(-c3cccc(OC)c3)nc3ccc(NC(=O)c4ccc(N(C)C)cc4)cc23)cc1,n,n,40,n,n,n
COc1cc(CN(C)CC2CCCN(CCc3cccc(C(F)(F)F)c3)C2)ccc1O (stereo not given),n,n,48.6,n,n,n
CC(=O)Nc1ccc(C(=O)OCC(=O)NCc2ccccc2)cc1,n,27,n,n,n,n
CCCCCCN1C[C@H](n2cc(-c3ccc(F)cc3)nn2)[C@@H](O)C[C@@H]1c1ccc(C)cc1,n,n,19,n,n,n
COC(=O)C1(C)CCCC2(C)C1CCC13OCC(CC21)C(O)(C(C)C)C3O (stereo not given),n,n,n,n,n,n
Cc1nn(CC(=O)NCCCc2ccccc2)c(=O)c2cccn12,n,n,n,n,n,n
CCCOC(=O)C1[C@H]2C(=O)N(C(C)c3ccc(OC)cc3)C[C@]23C=C[C@H]1O3 (stereo not given in full),n,n,n,n,n,n
C=CC(COCc1ccccc1)N([C@@H](Cc1ccccc1)C(=O)OC)S(=O)(=O)c1ccccc1Br (stereo not given in full),n,n,n,n,n,n
O=C(Nc1ccccc1)c1cc(C2CCCCN2S(=O)(=O)Cc2cccc(C(F)(F)F)c2)on1 (stereo not given),n,n,n,n,n,n
CCOC(=O)C1CCCN(CCC(=O)Nc2cc(OC)ccc2OC)C1 (stereo not given),n,n,n,n,n,16
OC(c1ccccc1)C(NCCNCc1ccccc1)c1ccccc1 (stereo not given),n,n,38,n,n,n
CCOc1ccc(N2CC(O)(c3ccc(F)cc3)[N+]3=C2CCCC3)cc1 (stereo not given),n,n,n,n,n,n
SMILES,M5 ag,CHRM5 antagonist,M1 antag,M5 PAM,CHRM1 PAM,CHRM1 agonist
O=C(NC(=S)Nc1ccc(S(=O)(=O)N2CCCCC2)cc1)c1ccccc1,n,n,n,n,19,n
CC(=O)C1=CCC(c2ccc(F)cc2)N(S(=O)(=O)c2ccc(C)cc2)C1 (stereo not given),n,n,n,n,n,n
CN1CCN(CCC=C2c3ccccc3Sc3ccc(S(=O)(=O)N(C)C)cc32)CC1,n,n,n,n,n,n
O=C(C1CCN(c2ncnc3c2nc2n3CCCCC2)CC1)N1CCN(c2ccc(F)cc2)CC1,n,n,n,n,n,30
Cc1ccc2c(c1)C(=O)N1c3cc(C)c(C)cc3NC(=O)C1C(=O)N2 (stereo not given),n,n,n,n,n,n
Cc1ccc(C(=O)N2C(=S)C(c3ccc(F)cc3)=NC23CCN(C)CC3)cc1,n,n,56,n,n,n
NCCCn1c(C(=O)c2cc(Cl)c(N)c(Cl)c2)c2ccc(C(F)(F)F)cc2[n+]1[O-],n,n,n,18.8,n,n
COc1cc(C(C)=O)ccc1OCCN1CCC(Cc2ccccc2)CC1,n,n,45,n,n,n
CCC(=O)NCCc1nc2cc(NC(=O)c3ccccc3Cl)ccc2n1C,n,n,n,n,29.5,n
O=C(Nc1ccc2snnc2c1)Nc1cccc2ccccc12,n,n,n,n,n,17.3
CCOC(=O)C1CCN(Cc2cccc(Oc3ccccc3)c2)CC1,n,n,n,n,n,n
COc1ccc(OC)c(S(=O)(=O)NCC(c2ccco2)N2CCc3ccccc32)c1 (stereo not given),n,n,n,n,24,n
COc1ccc(S(=O)(=O)N2CCOCC2)cc1NC(=O)c1ccc(S(=O)(=O)N2CCCCC2)cc1,n,n,n,n,n,n
Cc1ccc(S(=O)(=O)N(C)c2ccc(C(=O)NC3CCCCC3)cc2)cc1,n,n,n,n,n,n
CN(C)CCC(c1ccccc1)c1ccccn1 (stereo not given),n,n,n,n,n,n
CC(=O)c1c(N2CCCC2)nc(=S)n(-c2ccccc2)c1C,n,n,75,n,n,n
CCCCN(C(=O)C1CCCC1)c1c(N)n(CC(C)C)c(=O)[nH]c1=O,n,n,n,n,29.9,n
CCOC(=O)C1=CCN(S(=O)(=O)c2ccccc2C)C1c1cccc(F)c1 (stereo not given),n,n,n,n,n,n
COC(=O)CN1C(=O)[C@H]2[C@@H](C3CC3)N3C(=O)CN(Cc4ccccn4)C(=O)[C@@]3(Cc3ccccc3)[C@H]2C1=O,n,n,n,n,n,n
O=C(CNC(=O)c1ccccc1F)N/N=C/c1cn[nH]c1-c1ccccc1,n,29,41,n,n,n
COc1ccccc1CCN1CCCC(CN(C)C(=O)c2ccco2)C1 (stereo not given),n,n,n,n,n,n
CCOC(=O)c1cc(N2CCCCC2)nc2ccccc12,n,27.6,n,n,n,n
